Hits are enriched below; roughly 4% of the tested compounds scored in any of these assays.
TAAR1 antag – human TAAR1 antagonists, primary screen, Fluo-8 calcium fluorescence, CHO RD-HGA16 cells; antagonist; inhibition, % at 3 µM; hit rate 1.5% among 360,000; AID 624466, 2012;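 active = inhibition above a per-plate cutoff, the mean inhibition of test compounds on that plate plus 3 SD, cut at about 49% in these data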;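 also: 0% = DMSO plus EC80 beta-PEA response and 100% = DMSO alone without agonist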
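Assay system: RD-HGA16 CHO cells with stable hTAAR1 and Gα16 / Reagent: EC80 β-phenethylamine stimulus / Doses: 3 µM, single point / Timing: dye loading 75 min at 37 °C, then 30 min room temperature / Measured by: Fluo-8 intracellular calcium dye fluorescence, real-time kinetic reads / Controls: vehicle wells and EC80 agonist wells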
OX1R antag-1 – OX1R (HCRTR1) antagonists, primary screen, fluorescence, CHO/OX1R cells, Fluo-8 calcium, orexin A | Orexin/Hypocretin receptor type 1 (Homo sapiens), O43613 | Fluo-8 calcium fluorescence | inhibition, % at 5 µM | hit rate 0.43% among 330,000;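 active = inhibition above its plate's threshold, mean inhibition of all tested compounds on the plate plus 3 SD, cut at about 37% in these data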;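 also: 0% = orexin A challenge wells and 100% = SB-334867-A antagonist wells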
Target sequence (O43613 whole entry, looked up): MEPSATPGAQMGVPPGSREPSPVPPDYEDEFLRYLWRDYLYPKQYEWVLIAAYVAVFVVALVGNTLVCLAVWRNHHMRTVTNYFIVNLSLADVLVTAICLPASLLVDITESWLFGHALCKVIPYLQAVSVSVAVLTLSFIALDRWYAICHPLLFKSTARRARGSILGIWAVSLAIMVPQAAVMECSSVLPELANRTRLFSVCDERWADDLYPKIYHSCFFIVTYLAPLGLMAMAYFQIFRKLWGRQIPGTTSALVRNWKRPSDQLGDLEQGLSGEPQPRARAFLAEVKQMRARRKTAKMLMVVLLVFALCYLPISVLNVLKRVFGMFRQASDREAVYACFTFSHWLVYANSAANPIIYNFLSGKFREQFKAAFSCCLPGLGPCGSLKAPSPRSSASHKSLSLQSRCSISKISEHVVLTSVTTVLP
CHO parental Ca – ATP-evoked calcium signal inhibitors, parental CHO, primary screen, counter-screen for OX1R antagonist project, cell-based, fluorescence, Fluo-8 calcium dye. hit rate 0.63% among 330,000. inhibition, % at 5.6 µM. parental CHO-K1, ATP-induced calcium, Fluo-8 fluorescence;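 active = inhibition above that plate's mean sample inhibition plus 3 SD, cut at about 26% in these data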;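 also: 0% = ATP-challenged DMSO wells and 100% = DMSO wells without ATP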
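Test system: untransfected parental CHO cell line; also added: ATP stimulus; dosing: 5.6 µM, single dose; signal: calcium-sensitive Fluo-8 fluorescence; measure: percent inhibition of ATP-evoked calcium rise, normalized to controls; benchmarks: low control ATP plus DMSO, high control DMSO only; replication: one well per compound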
TAAR1 ag – human TAAR1 agonists, primary screen, Fluo-8 calcium fluorescence, CHO RD-HGA16 cells; Trace amine-associated receptor 1 (Homo sapiens), Q96RJ0; vehicle wells 0%, saturating PEA agonist 100%; activation, % at 3 µM; hit rate 0.99% among 360,000; AID 624467, 2012;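 active = activation above the mean activation of all test compounds in the run plus 3 SD, cut at about 38% in these data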
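Test system: RD-HGA16 (CHO) cells co-expressing Gα16 and hTAAR1; dosing: one-point dosing at 3 µM (nominal); timing: 17-24 h seeding, 75 min 37 °C dye, 30 min RT; signal: kinetic Fluo-8 calcium fluorescence; read-out basis: % activation relative to PEA EC100 response; controls: DMSO and PEA EC100; replicates: n 1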
OX1R antag-2 – antagonists of human orexin 1 receptor (OX1R). Orexin/Hypocretin receptor type 1 (Homo sapiens), O43613. inhibition, % at 6.6 µM. hit rate 1.8% among 330,000. OX1R-expressing cells, FRET antagonist read-out; in the data active = inhibition mostly above about 38%, no sharp cut-off; inactive = mostly below about 40%;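 also: 0% = agonist challenge alone and 100% = reference antagonist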
NTR1 agonist – agonists of human NTR1, primary screen, imaging, U2OS cells, beta-arrestin-GFP, high content; Neurotensin receptor type 1 (Homo sapiens), P30989; NTR1-U2OS beta-arrestin-GFP spot imaging, agonist mode; activation, % at 20 µM; hit rate 0.17% among 330,000; AID 493036, 2011;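 active = activation at or above 40% of the spot to cytoplasm intensity ratio, with at least 20 cells analyzed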;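 also: 0% = DMSO without peptide and 100% = 100 nM NTR1 peptide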
Active calls of the source: *; · = not tested or not shown.

SMILES	TAAR1 antag	OX1R antag-1	CHO parental Ca	TAAR1 ag	OX1R antag-2	NTR1 agonist
CCOC(=O)C1CCN(C(=O)COc2cc(C)c(Br)cc2C)CC1	27	50*	54*	6	54	1
O=C(Nc1ccc(OC(F)F)c(Cl)c1)Nc1ccc2c(c1)OCO2	38	45*	37*	7	44	2
O=C(Nc1nccs1)c1ccc(-c2ccc(Cl)cc2)o1	-14	6	-31	-2	49*	4
CC(C)Oc1ccc(F)cc1-c1cc(C(=O)NCc2ccc(C(F)(F)F)cc2)[nH]n1	54*	·	·	2	·	·
COC(=O)[C@]12C[C@H](CC(=O)N3CCCC3)C(=O)N(CCC3=CCCCC3)C1=C[C@H](C(C)(C)C)O[C@@H]2C	-40	·	·	-1	·	·
COc1ccc(-c2ncn(CCc3ccccc3OC)c2C(C)C)cc1	-1	·	·	15	·	·
CCN(CC)C(=O)CN(c1cc(Cl)ccc1OC)S(=O)(=O)c1ccc(C)c([N+](=O)[O-])c1	19	39	3	-1	74*	2
Nc1nc2ccccc2n1CCOc1ccc(F)cc1	21	3	-6	4	6	1
CCOc1ccc(NS(=O)(=O)c2ccc(C(=O)N(C)CC(=O)Nc3ccc(OC)cc3)cc2)cc1	-11	-13	5	2	20	0
O=[N+]([O-])c1ccc(S(=O)(=O)N(CC(O)CN2CCCCC2)c2ccccc2)cc1 (stereo not given)	4	-2	-15	3	48*	0
CC(=O)c1c(C)[nH]c(C(=O)COC(=O)Cc2ccccc2F)c1C	0	-31	-7	4	-1	-2
O=C(NCc1ccccc1)c1onc(CSc2ccccc2)c1C(=O)NCC1CC1	56*	47	47*	14	62	6
O=C(COC(=O)/C=C/c1ccc(Cl)cc1)Nc1ccc2c(c1)OCCO2	54*	-15	5	42*	11	2
C[C@H](CO)N1C[C@H](C)[C@H](CN(C)Cc2cccc(F)c2)Oc2ncc(C3=CCCC3)cc2C1=O	-14	·	·	0	·	·
COc1ccc2c(c1)CCc1c(C(=O)Nc3ccc(OC)c(OC)c3)noc1-2	51*	-15	-6	10	3	4
Cc1ccc2nc3c(cc(C(=O)NC4CCCCC4)c(=N)n3C3CCCCC3)c(=O)n2c1	-16	-12	-15	0	17	10
COc1cccc(NC(=O)CCN2C(=O)c3ccc([N+](=O)[O-])cc3C2=O)c1	-12	-23	-10	9	50*	-1
Cc1ccc2[nH]c3c(c2c1)CCN(C)C3	-3	-21	-7	7	-4	0
COc1ccc(CC(=O)NCc2nnc(SCC(=O)Nc3ccccc3)n2C)cc1	-4	-4	-7	1	14	-1
O=C(NCCCN1CCOCC1)C(=O)N/N=C/c1cccc2ccccc12	-31	0	-31	1	49*	-1
O=C(Nc1ccc2c(c1)OCO2)c1c(Cl)nc2sccn12	-8	-16	-31	4	58*	2
Cc1cc(C(=O)COc2ccccc2C(N)=O)c(C)n1CC1CCCO1 (stereo not given)	19	34	34*	10	45	4
NS(=O)(=O)c1ccc(CCNC(=O)CSc2ccc(Cl)cc2)cc1	19	40	35*	0	5	0
CCN1C(=O)C(CC(=O)Nc2ccc(F)cc2)N(CCCN2CCN(c3ccc(F)cc3)CC2)C1=S (stereo not given)	53*	-7	-3	30	9	9
O=C(Nc1ccc(F)c(S(=O)(=O)N2CCOCC2)c1)C1CCCCC1	17	-12	-12	9	3	0
SMILES	TAAR1 antag	OX1R antag-1	CHO parental Ca	TAAR1 ag	OX1R antag-2	NTR1 agonist
CC1=NOC(=O)/C1=C\c1ccc(-c2ccc(Br)cc2)o1	67*	·	·	35	·	·
CCOC(=O)N1CCN(C(=O)C2CCN(C(=O)c3ccc(C(C)(C)C)cc3)CC2)CC1	-15	-12	-7	3	17	0
Cn1ncc2c(O/N=C(\N)c3ccc(C(F)(F)F)cc3)ncnc21	-9	-24	-16	2	48*	3
Cc1sc2ncnc(N3CCCCC3)c2c1C	-7	-17	1	24	8	2
Cc1ccc(S(=O)(=O)N2CCOCC2)cc1NC(=O)COC(=O)COc1cccc2c1OC(C)(C)C2	-2	-13	-12	5	13	0
COc1ccc(Cl)cc1S(=O)(=O)Nc1ncn[nH]1	2	7	-6	-1	14	-2
CC1CC(C)(C)CC2(C1)NC(=O)N(CC(=O)Nc1cc(C(F)(F)F)ccc1N1CCCCC1)C2=O (stereo not given)	-20	·	·	-1	·	·
COc1cc(/C=C/C(=O)NC(=O)c2ccccc2O)ccc1O	-36	-16	-15	2	67*	1
Cc1ccc(-c2ccc(CN3C(CC(C)C)C(=O)N(Cc4cn(CCC5OCCCO5)nn4)CCS3(=O)=O)cc2)cc1 (stereo not given)	58*	·	·	10	·	·
COc1ccc(C(=O)NCC(=O)N2CCC(Cc3ccccc3)CC2)cc1OC	-5	·	·	0	·	-1
Cc1nc2c(C(=O)NCc3ccccc3Cl)c[nH]n2c(=O)c1Cl	-28	-9	-10	4	14	2
C#CCOCCOCCOCCNc1nc(N2CCN(C(=O)[C@H]([C@@H](C)CC)n3cc(CCC(=O)O)nn3)CC2)nc(N2CCN(C(=O)[C@H](CCCCN)n3cc(CC(C)O)nn3)CC2)n1 (stereo not given in full)	9	·	·	14	·	·
COc1ccc(C)cc1NC(=O)c1nn(-c2ccccc2)cc1OC	30	17	-17	-5	48*	16
COc1ccc(OCC2CN(C3CCCC3)S(=O)(=O)CCO2)cc1 (stereo not given)	11	·	·	0	·	·
CC(C)(C)n1nnnc1C(c1ccccc1)N1CCc2ccccc2C1 (stereo not given)	·	-15	-15	·	3	1
O=C(CNC(=O)c1ccccn1)N=Nc1c(O)[nH]c2ccccc12	10	5	3	2	71*	1
Cc1c(C2(O)CCCCC2)[nH]c2cnccc12	10	2	-13	19	4	1
CCCc1nnc2n1N=C(c1ccc([N+](=O)[O-])cc1)CS2	-29	-21	10	6	45*	1
